NPY Y2 blocker = antagonists of human neuropeptide Y receptor Y2. actives 0.99% (n = 140,000). inhibition, % at 2.7 µM. NPY-Y2 expressing cells, antagonist mode; in the data active means inhibition above about 17%;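 further: 0% = vehicle with agonist challenge and 100% = reference antagonist with challenge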
Target sequence (P49146 whole entry, looked up): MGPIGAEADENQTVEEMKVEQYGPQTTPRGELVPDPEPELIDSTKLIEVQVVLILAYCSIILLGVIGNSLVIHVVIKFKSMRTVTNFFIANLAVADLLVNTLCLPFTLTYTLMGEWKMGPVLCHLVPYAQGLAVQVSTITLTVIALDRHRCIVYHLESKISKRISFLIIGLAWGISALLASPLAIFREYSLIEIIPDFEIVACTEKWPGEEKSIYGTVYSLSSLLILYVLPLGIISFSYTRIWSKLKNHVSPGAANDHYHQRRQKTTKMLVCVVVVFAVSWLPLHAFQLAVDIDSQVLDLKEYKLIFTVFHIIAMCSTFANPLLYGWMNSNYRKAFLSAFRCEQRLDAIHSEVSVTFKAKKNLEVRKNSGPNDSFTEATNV
NPY-Y1 PAM-ag = human NPY-Y1 potentiation or agonism, primary screen; P25929; NPY-Y1 expressing cells, potentiator/agonist activation; activation, % at 3.6 µM; actives 0.37% (n = 220,000); in the data active means activation above about 33%, passing the limit was not always enough;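 further: cells stimulated with NPY at EC10 then isoproterenol at EC100; 0% = low agonist plus stimulus and 100% = saturating agonist plus stimulus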
NPY Y1 blocker = NPY-Y1 (human) receptor antagonism. P25929. HEK293-CNG Y1 cells, membrane potential fluorescence; NPY at EC95, then isoproterenol. inhibition, % at 3.6 µM. actives 1% (n = 200,000). AID 1040;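 active means inhibition above the campaign mean inhibition of all tested compounds plus 3 SD, cut at about 20% in these data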;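 further: 0% = DMSO wells given NPY plus isoproterenol and 100% = isoproterenol alone without NPY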
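System: HEK293 cells with Y1 receptor plus CNG channel / Probe or stimulus: NPY 25 nM then isoproterenol 1 µM plus Ro 20-1724 25 µM / Compound: one concentration, 3.6 µM, in 0.4% DMSO / Schedule: compound incubation 1 h at room temperature, readout 45 min post-stimulation / Measured by: membrane potential fluorescence / Read-out: % inhibition of NPY effect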
NPY2 pot ag = potentiators or agonists of human neuropeptide Y receptor Y2. cells expressing NPY-Y2, potentiator/agonist read-out. activation, % at 3.6 µM. actives 0.45% (n = 220,000); in the data active means activation above about 27%;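 further: cells stimulated with NPY near EC25 plus isoproterenol at EC100; 0% = vehicle plus submaximal agonist and 100% = vehicle plus saturating agonist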
Wee1 stabilizer = inhibitors of human Wee1 degradation | P30291 | HeLa Luc-Wee1K328M stability, luciferase luminescence; 100% = proteasome inhibitor MG132 effect | reporter increase, % at 5 µM | actives 1.2% (n = 220,000) | AID 1321;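 active means activation above the mean of all tested compounds plus 3 SD, set per screening run, cut at about 8.8% in these data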;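 further: cells exposed to compound for 20 h before luminescence read; 0% = DMSO alone and 100% = MG132 at 30 µM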
Hsp70 act = transcriptional activators of Hsp70; activation, % at 10 µM; actives 0.04% (n = 200,000); HeLa Hsp70 promoter luciferase reporter, luminescence; scaled: vehicle 0, proteasome-inhibitor control 100%; AID 1203;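 active means activation above the mean across all tested compounds plus 3 SD, cutoff set per campaign, cut at about 5.5% in these data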;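 further: 100% = MG132 at 30 µM as the positive control and 0% = DMSO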
Numbers without * were called inactive; nt = not tested or not shown; ! = not active in a repeat. Hits are enriched below; roughly 3% of the tested compounds scored in any of these assays.

SMILES	NPY Y2 blocker	NPY-Y1 PAM-ag	NPY Y1 blocker	NPY2 pot ag	Wee1 stabilizer	Hsp70 act
COc1ccc(Nc2ncnc3c2oc2ccccc23)cc1	6	0	7	-6	10*	0
NC(=O)CNC(=O)c1ccc(Cl)cc1	nt	16	nt	-7	9.1*	nt
O=C(/C=C/c1ccc(F)cc1)Nc1nc2ccccc2[nH]1	3	21	1	-10	10*	0
COC(=O)CSc1nnc(-c2ccc(S(=O)(=O)NCc3cccs3)cc2)o1	2	101*	-14	84*	1	0
CN1CCN(C(=O)c2ccccc2NC(=O)Cc2ccccc2)CC1	-3	12	3	11	10*	1
Cc1nn(-c2ccccn2)c2nc(-c3cccs3)cc(C(=O)NCc3ccco3)c12	4	3	17	-2	0	0
Cc1ccc(C2CC(c3cccs3)n3nc(N)nc3N2)cc1 (stereo not given)	0	2	22*	12	0	0
COc1ccccc1OCCCOc1ccc(C)cc1Br	4	-14	-2	4	-2	0
N#C/C(=C/c1ccc([N+](=O)[O-])cc1)C(N)=O	nt	9	0	0	11*	0
COc1ccc(Cc2noc(CN3CCN(C4CCc5ccccc5C4)CC3)n2)cc1OC (stereo not given)	nt	-6	10	-22	3	0
CCOC(=O)/C(C#N)=C/c1c[nH]c2ccccc12	0	23	-3	9	10*!	0
CCCCC/C(=N\NC(=O)Nc1ccccc1)c1ccccc1	nt	1	11	-4	9.2*	0
O=C(CSCc1ccccc1)N1CCN(c2ccccc2)CC1	8	12	10	-14	9.0*	0
O=C(COC(=O)/C=C/c1ccco1)NCCc1ccccc1	nt	1	-1	0	1	0
O=C(/C=C/c1ccccc1)/C=C/c1ccccc1	3	3	-2	-6	5	0
COc1ccc2occ(C(=O)c3coc4ccc(O)c(CN(C)C)c34)c2c1	5	-43	11	-47	-1	0
O=C(Cn1nnc(-c2cccc(C(F)(F)F)c2)n1)NC(=O)NCc1ccco1	21*	-37	14	-23	-1	0
COc1ccc(CCNC(=O)c2ccc(Cl)cc2Cl)cc1	4	5	5	-16	2	0
C/C=C/Cn1c(SCc2ccc(Cl)cc2)nc2c1c(=O)[nH]c(=O)n2C	4	-90	17	-75	5	0
CC(=O)c1cccc(NC2c3ccccc3C(=O)N2Cc2ccc3c(c2)OCO3)c1 (stereo not given)	8	2	6	5	9.1*	0
Cc1cccc(N2CCN(Cc3nc(-c4ccccc4Cl)oc3C)CC2)n1	nt	-18	20*	-39	-2	0
COc1cc(NC(=O)CSc2nc3c(c(=O)[nH]2)CCCC3)cc(OC)c1OC	nt	6	5	-2	-2	0
Cc1onc(-c2ccccc2)c1C(=O)OCC(=O)NCc1ccc(F)cc1	nt	-28	-2	6	-2	0
COc1ccccc1C(=O)C1CCCN(C(=O)CSc2ccccn2)C1 (stereo not given)	nt	8	-1	0	10*	0
N#C/C(=C\c1cc([N+](=O)[O-])ccc1Cl)C(N)=O	nt	5	16	2	2	0
SMILES	NPY Y2 blocker	NPY-Y1 PAM-ag	NPY Y1 blocker	NPY2 pot ag	Wee1 stabilizer	Hsp70 act
COc1ccc(-n2c(=O)c3c(C)c(C)sc3n(Cc3cccc(F)c3)c2=O)c(OC)c1	nt	8	4	3	4	0
CC(C)N=C1NN=C(c2cccs2)CS1	nt	0	7	-9	3	1
Cc1ccccc1C(=O)Nc1ccc(-c2nnc(SC(C)C(=O)O)n2C)cc1 (stereo not given)	nt	9	nt	4	-4	nt
O=C1CCCCC1C(Nc1ccc(Cl)cc1)c1ccccc1 (stereo not given)	-4	8	0	10	9.5*	0
NC1(N)OC(CN2C(=O)c3ccccc3C2=O)CS1 (stereo not given)	0	-8	-6	-11	-2	0
COCCOC(=O)c1c(NC(=O)CN2CCCc3ccccc32)sc(C(N)=O)c1C	0	-2	-1	15	0	0
CCCCNCc1nc2ccccc2c(=O)[nH]1	nt	-5	11	-2	8.9*	0
CCc1cccc(CC)c1NC(=O)CSc1nnc(CCC(=O)O)c(=O)[nH]1	nt	17	-1	9	9.5*	0
COc1ccc(O[C@H]2C=C[C@@H](c3ccccc3)O[C@@H]2CO/N=C(\C)CCN2CCCCc3nc(C)c(C)cc32)cc1	21*	-30	22*	-8	2	0
O=C(N/N=C/c1ccncc1)c1ccccc1OCc1ccc(Br)cc1	43*	-117	32*	-54	6	0
COc1ccc(CNC(=O)CN(c2ccccc2)S(=O)(=O)N(C)C)cc1	nt	1	-1	-19	2	1
CC(C)CN(C(=O)COC(=O)c1nc(Cl)ccc1Cl)C1CCS(=O)(=O)C1 (stereo not given)	nt	-3	0	3	-4	0
COc1ccc(S(=O)CC(=O)Nc2ccccc2Cl)cc1 (stereo not given)	nt	13	1	3	9.7*	0
CCOc1ccc(N/C(SCc2cccc([N+](=O)[O-])c2)=C(/C#N)C(N)=O)cc1	nt	5	-9	8	-4	-1
C=CCN=C(NC#N)SC	nt	19	nt	-6	-1	nt
CC(NC(=O)CN(c1cccc(C(F)(F)F)c1)S(=O)(=O)c1ccc(Cl)c([N+](=O)[O-])c1)c1ccccc1 (stereo not given)	-2	75*	-9	50*	2	0
CC(CCc1ccccc1)NC(=O)CN1CCN(Cc2ccc(Cl)cc2)C1=O (stereo not given)	5	-9	6	6	-1	0
COc1ccc(NC(=O)O/N=C2/CCCc3ccc(OC)cc32)cc1	5	98*	3	-4	-2	1
COC(=O)c1ccccc1NC(=O)N1CCN(C/C=C/c2ccccc2)CC1	5	-35	-8	-13	10*	0
COc1ccc(CNC(=O)C2CC(c3cccc(OC)c3)=NO2)cc1 (stereo not given)	12	-28	12	-32	3	0
COc1ccc(-c2noc(-c3ccccc3C(=O)Nc3cccc(OC)c3)n2)cc1	24*	-80	43*	-14	-2	0
CC1CCCN(C(=O)CCCn2c(=S)[nH]c3ccccc3c2=O)C1 (stereo not given)	1	-1	8	-2	9.7*	0
Clc1ccc2nc(N3CCCCC3)sc2c1	3	-4	0	1	11*	0
CC(=O)C1=C(O)C(=O)N(c2ccc(O)cc2)C1c1ccc([N+](=O)[O-])cc1 (stereo not given)	nt	4	3	15	9.3*	0
